{"source": "ChEMBL document CHEMBL3817843", "about": "“Understanding Oxadiazolothiazinone Biological Properties: Negative Inotropic Activity versus Cytochrome P450-Mediated Metabolism” (J Med Chem, 2016)", "key": {"[1]": {"tested_on": "Aorta", "test": "Vasorelaxant activity in potassium depolarized guinea pig aorta assessed as inhibition of calcium-induced contraction at 10^-6 M preincubated for 30 mins followed by 0.5 uM nifedipine addition", "assay_type": "functional, Cavia porcellus", "design": "scale not given: the % may be the effect or the level left", "summary_of_the_method": "(§1)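 K+-depolarized (80 mM) guinea pig aortic strips contracted with calcium. Compound at 1 μM added 30 min before diltiazem, verapamil or nifedipine. Response expressed as percent change from control. Data given as mean ±, Student's t test.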"}, "[2]": {"tested_on": "Aorta", "test": "Vasorelaxant activity in potassium depolarized guinea pig aorta assessed as inhibition of calcium-induced contraction at 10^-8 M preincubated for 30 mins followed by 50 uM diltiazem addition", "assay_type": "functional, Cavia porcellus", "design": "scale not given: the % may be the effect or the level left"}, "[3]": {"tested_on": "Left cardiac atrium", "test": "Negative inotropic activity in potassium depolarized guinea pig left atrium assessed as reduction in developed tension at 10^-8 M preincubated for 30 mins followed by 0.5 uM nifedipine addition", "assay_type": "functional, Cavia porcellus", "design": "scale not given: the % may be the effect or the level left"}, "[4]": {"tested_on": "Left cardiac atrium", "test": "Negative inotropic activity in potassium depolarized guinea pig left atrium assessed as EC50 for nifedipine at 10^-8 M preincubated for 30 mins followed by nifedipine addition", "assay_type": "functional", "details": "Cavia porcellus", "summary_of_the_method": "(§2)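 Guinea pig left atria driven at 1 Hz. Pretreated with compound at 0.01 μM, added 30 min before diltiazem, verapamil or nifedipine. Blocker concentration−response curves analysed by probit (Litchfield and Wilcoxon), n = 6−7. Data given as mean ±, Student's t test.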"}, "[5]": {"tested_on": "Aorta", "test": "Inhibition of nifedipine-induced vasorelaxant activity in potassium depolarized guinea pig aorta assessed as relaxation of calcium-induced contraction at 10^-8 M preincubated for 30 mins followed by nifedipine addition", "assay_type": "functional, tissue-based", "details": "Cavia porcellus"}, "[6]": {"tested_on": "Aorta", "test": "Inhibition of verapamil-induced vasorelaxant activity in potassium depolarized guinea pig aorta assessed as relaxation of calcium-induced contraction at 10^-6 M preincubated for 30 mins followed by verapamil addition", "assay_type": "functional, tissue-based", "details": "Cavia porcellus", "summary_of_the_method": "as §1"}, "[7]": {"tested_on": "Aorta", "test": "Vasorelaxant activity in potassium depolarized guinea pig aorta assessed as inhibition of calcium-induced contraction at 10^-8 M preincubated for 30 mins followed by 5 uM verapamil addition", "assay_type": "functional, Cavia porcellus", "design": "scale not given: the % may be the effect or the level left"}, "[8]": {"tested_on": "Aorta", "test": "Inhibition of diltiazem-induced vasorelaxant activity in potassium depolarized guinea pig aorta assessed as relaxation of calcium-induced contraction at 10^-8 M preincubated for 30 mins followed by diltiazem addition", "assay_type": "functional, tissue-based", "details": "Cavia porcellus"}, "[9]": {"biological_target": "T1, Cytochrome P450 3A4 (Homo sapiens, UniProt P08684)", "T1 sequence (P08684 whole entry)": "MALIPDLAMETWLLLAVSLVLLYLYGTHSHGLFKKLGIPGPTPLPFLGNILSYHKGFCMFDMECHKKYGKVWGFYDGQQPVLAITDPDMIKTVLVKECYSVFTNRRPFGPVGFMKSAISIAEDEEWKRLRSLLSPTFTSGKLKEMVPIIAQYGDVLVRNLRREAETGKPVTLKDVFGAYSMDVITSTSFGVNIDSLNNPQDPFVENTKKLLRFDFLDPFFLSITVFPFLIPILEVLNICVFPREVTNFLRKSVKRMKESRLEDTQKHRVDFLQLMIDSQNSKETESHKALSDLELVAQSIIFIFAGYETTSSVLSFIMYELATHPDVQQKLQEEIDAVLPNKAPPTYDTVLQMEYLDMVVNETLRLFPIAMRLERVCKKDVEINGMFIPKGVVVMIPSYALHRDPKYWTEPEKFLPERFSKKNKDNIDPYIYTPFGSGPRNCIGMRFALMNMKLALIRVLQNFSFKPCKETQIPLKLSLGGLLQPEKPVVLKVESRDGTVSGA", "test": "Inhibition of CYP3A4 in human liver microsomes using midazolam as substrate after 4 mins by LC-MS analysis"}, "[10]": {"tested_on": "Left cardiac atrium", "test": "Potentiation of verapamil-induced negative inotropic activity in potassium depolarized guinea pig left atrium assessed as reduction in developed tension at 10^-8 M preincubated for 30 mins followed by verapamil addition", "assay_type": "functional", "details": "Cavia porcellus", "summary_of_the_method": "as §2"}, "[11]": {"tested_on": "Aorta", "test": "Vasorelaxant activity in potassium depolarized guinea pig aorta assessed as relaxation of calcium-induced contraction at 10^-6 M after 30 mins", "assay_type": "functional, tissue-based", "details": "Cavia porcellus", "summary_of_the_method": "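Guinea pig aortic strips depolarized with K+ (80 mM). Calcium-induced contraction measured; inhibition expressed as percent change from control, n = 3−5.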"}, "[12]": {"tested_on": "Left cardiac atrium", "test": "Potentiation of nifedipine-induced negative inotropic activity in potassium depolarized guinea pig left atrium assessed as reduction in developed tension at 10^-8 M preincubated for 30 mins followed by nifedipine addition", "assay_type": "functional", "details": "Cavia porcellus", "summary_of_the_method": "as §2"}, "[13]": {"tested_on": "Left cardiac atrium", "test": "Negative inotropic activity against potassium depolarized guinea pig left atrium assessed as decrease in diltiazem EC50 at 10^-8 M preincubated for 30 mins followed by diltiazem addition relative to control", "assay_type": "functional, Cavia porcellus", "summary_of_the_method": "(§3)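 Isolated guinea pig left atria, electrically driven at 1 Hz. The pretreatment agent (0.01 μM) was added to the bath 30 min before the L-type calcium channel blocker. Blocker concentration–response curves were then run to obtain the negative inotropic EC50, which was compared with the EC50 for the blocker alone. Data were compared by Student's t test.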"}, "[14]": {"tested_on": "Left cardiac atrium", "test": "Potentiation of diltiazem-induced negative inotropic activity in potassium depolarized guinea pig left atrium assessed as reduction in developed tension at 10^-8 M preincubated for 30 mins followed by diltiazem addition", "assay_type": "functional", "details": "Cavia porcellus", "summary_of_the_method": "as §2"}, "[15]": {"tested_on": "Left cardiac atrium", "test": "Negative inotropic activity in potassium depolarized guinea pig left atrium assessed as reduction in developed tension at 10^-8 M preincubated for 30 mins followed by 5 uM diltiazem addition", "assay_type": "functional, Cavia porcellus", "design": "scale not given: the % may be the effect or the level left"}, "[16]": {"tested_on": "Left cardiac atrium", "test": "Negative inotropic activity in potassium depolarized guinea pig left atrium assessed as EC50 for verapamil at 10^-8 M preincubated for 30 mins followed by verapamil addition", "assay_type": "functional", "details": "Cavia porcellus", "summary_of_the_method": "as §2"}, "[17]": {"test": "Half life in human liver microsomes assessed as CYP-mediated compound degradation at 1 uM by LC-MS analysis"}, "[18]": {"biological_target": "T1, Cytochrome P450 3A4", "test": "Inhibition of CYP3A4 in human liver microsomes using testosterone as substrate after 5 mins by LC-MS analysis"}, "[19]": {"biological_target": "Cytochrome P450 2C19 (Homo sapiens, UniProt P33261)", "sequence (P33261 whole entry)": "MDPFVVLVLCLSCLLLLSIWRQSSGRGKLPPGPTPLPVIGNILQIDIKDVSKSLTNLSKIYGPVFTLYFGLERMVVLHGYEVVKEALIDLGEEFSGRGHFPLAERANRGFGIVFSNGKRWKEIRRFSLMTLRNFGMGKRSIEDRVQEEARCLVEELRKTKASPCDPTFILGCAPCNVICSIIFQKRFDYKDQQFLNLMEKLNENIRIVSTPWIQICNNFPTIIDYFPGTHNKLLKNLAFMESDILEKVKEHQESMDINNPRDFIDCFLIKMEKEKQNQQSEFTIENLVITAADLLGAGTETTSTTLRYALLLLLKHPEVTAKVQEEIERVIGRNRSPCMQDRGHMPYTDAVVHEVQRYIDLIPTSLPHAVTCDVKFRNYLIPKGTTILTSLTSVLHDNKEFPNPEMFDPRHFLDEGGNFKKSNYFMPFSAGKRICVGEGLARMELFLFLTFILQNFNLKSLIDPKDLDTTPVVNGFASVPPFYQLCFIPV", "test": "Inhibition of CYP2C19 in human liver microsomes using (S)-mephenytoin as substrate after 40 mins by LC-MS analysis"}, "[20]": {"biological_target": "Cytochrome P450 2C9 (Homo sapiens, UniProt P11712)", "sequence (P11712 whole entry)": "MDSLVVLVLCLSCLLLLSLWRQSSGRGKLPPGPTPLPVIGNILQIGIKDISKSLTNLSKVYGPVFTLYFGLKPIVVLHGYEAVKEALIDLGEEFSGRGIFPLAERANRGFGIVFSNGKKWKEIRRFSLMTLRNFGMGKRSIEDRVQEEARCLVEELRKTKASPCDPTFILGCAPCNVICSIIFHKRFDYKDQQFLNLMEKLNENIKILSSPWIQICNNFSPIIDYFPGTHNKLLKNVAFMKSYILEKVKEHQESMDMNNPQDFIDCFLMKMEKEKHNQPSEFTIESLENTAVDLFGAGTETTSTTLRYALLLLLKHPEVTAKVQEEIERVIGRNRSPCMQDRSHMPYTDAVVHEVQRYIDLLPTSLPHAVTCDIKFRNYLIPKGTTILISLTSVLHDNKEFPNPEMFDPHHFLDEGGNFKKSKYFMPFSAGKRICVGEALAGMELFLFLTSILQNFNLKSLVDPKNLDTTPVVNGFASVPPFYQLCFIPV", "test": "Inhibition of CYP2C9 in human liver microsomes using tolbutamide as substrate after 20 mins by LC-MS analysis"}, "[21]": {"tested_on": "Aorta", "test": "Inhibition of diltiazem-induced vasorelaxant activity in potassium depolarized guinea pig aorta assessed as relaxation of calcium-induced contraction at 10^-6 M preincubated for 30 mins followed by diltiazem addition", "assay_type": "functional, tissue-based", "details": "Cavia porcellus", "summary_of_the_method": "as §1"}, "[22]": {"tested_on": "Aorta", "test": "Vasorelaxant activity in potassium depolarized guinea pig aorta assessed as IC50 for diltiazem at 10^-8 M preincubated for 30 mins followed diltiazem addition", "assay_type": "functional, tissue-based", "details": "Cavia porcellus"}, "[23]": {"tested_on": "Left cardiac atrium", "test": "Negative inotropic activity against potassium depolarized guinea pig left atrium assessed as decrease in nifedipine EC50 at 10^-8 M preincubated for 30 mins followed by nifedipine addition relative to control", "assay_type": "functional, Cavia porcellus", "summary_of_the_method": "as §3"}, "[24]": {"tested_on": "Aorta", "test": "Inhibition of verapamil-induced vasorelaxant activity in potassium depolarized guinea pig aorta assessed as relaxation of calcium-induced contraction at 10^-8 M preincubated for 30 mins followed by verapamil addition", "assay_type": "functional, tissue-based", "details": "Cavia porcellus"}, "[25]": {"biological_target": "T2, Cytochrome P450 1A2 (Homo sapiens, UniProt P05177)", "T2 sequence (P05177 whole entry)": "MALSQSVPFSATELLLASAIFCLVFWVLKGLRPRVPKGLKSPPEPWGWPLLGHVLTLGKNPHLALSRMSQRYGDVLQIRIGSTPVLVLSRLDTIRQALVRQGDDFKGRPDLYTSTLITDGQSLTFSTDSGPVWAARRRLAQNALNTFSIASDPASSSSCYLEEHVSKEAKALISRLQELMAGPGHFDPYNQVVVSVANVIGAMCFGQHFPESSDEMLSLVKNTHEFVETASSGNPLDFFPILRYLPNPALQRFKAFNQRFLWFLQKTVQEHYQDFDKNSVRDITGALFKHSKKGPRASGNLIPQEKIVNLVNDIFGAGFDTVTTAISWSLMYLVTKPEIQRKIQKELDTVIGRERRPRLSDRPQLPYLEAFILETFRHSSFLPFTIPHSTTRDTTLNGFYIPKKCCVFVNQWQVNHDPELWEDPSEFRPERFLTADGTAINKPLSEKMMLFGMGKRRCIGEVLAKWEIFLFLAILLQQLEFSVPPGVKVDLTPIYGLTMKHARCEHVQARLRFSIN", "test": "Inhibition of CYP1A2 in human liver microsomes using phenacetin as substrate after 30 mins by LC-MS analysis"}, "[26]": {"tested_on": "Left cardiac atrium", "test": "Negative inotropic activity in potassium depolarized guinea pig left atrium assessed as EC50 for diltiazem at 10^-8 M preincubated for 30 mins followed by diltiazem addition", "assay_type": "functional", "details": "Cavia porcellus", "summary_of_the_method": "as §2"}}, "note": "Calls of active or inactive are those of the source. The rule behind the calls is not given here."}
{"smiles": "CCOC1(c2ccc(Br)cc2)SC=C(C)n2c1noc2=O", "note": "(stereo unspecified)", "values": [{"measurement": "Activity", "setting": "[1]", "value": 11, "unit": "%"}, {"measurement": "Activity", "setting": "[2]", "value": 64, "unit": "%"}, {"measurement": "Activity", "setting": "[3]", "value": 94, "unit": "%"}, {"measurement": "EC50", "setting": "[4]", "value": 0.022, "unit": "µM"}, {"measurement": "inhibition", "setting": "[5]", "value": "Active"}, {"measurement": "inhibition", "setting": "[6]", "value": "Active"}, {"measurement": "Activity", "setting": "[7]", "value": 20, "unit": "%"}, {"measurement": "inhibition", "setting": "[8]", "value": "inactive"}, {"measurement": "IC50", "setting": "[9]", "value": "> 20", "unit": "µM"}, {"measurement": "Activity", "setting": "[10]", "value": "Active"}, {"measurement": "inhibition", "setting": "[11]", "value": "inactive"}, {"measurement": "Activity", "setting": "[12]", "value": "Active"}, {"measurement": "fold change (FC)", "setting": "[13]", "value": 3.3}, {"measurement": "Activity", "setting": "[14]", "value": "Active"}, {"measurement": "Activity", "setting": "[15]", "value": 92, "unit": "%"}, {"measurement": "EC50", "setting": "[16]", "value": 0.05, "unit": "µM"}, {"measurement": "half-life at 1 µM", "setting": "[17]", "value": 53, "unit": "min"}, {"measurement": "IC50", "setting": "[18]", "value": 19.2, "unit": "µM"}, {"measurement": "IC50", "setting": "[19]", "value": 1.8, "unit": "µM"}, {"measurement": "IC50", "setting": "[20]", "value": 18.4, "unit": "µM"}, {"measurement": "inhibition", "setting": "[21]", "value": "Active"}, {"measurement": "IC50", "setting": "[22]", "value": 0.47, "unit": "µM"}, {"measurement": "fold change (FC)", "setting": "[23]", "value": 11.8}, {"measurement": "inhibition", "setting": "[24]", "value": "Active"}, {"measurement": "IC50", "setting": "[25]", "value": 2.9, "unit": "µM"}, {"measurement": "EC50", "setting": "[26]", "value": 0.27, "unit": "µM"}]}
